Measurements as given in paper PMC3608840 (Journal of biomolecular screening, 2012).

What was measured:
[1] = test system: equilibrative nucleoside transporter 1 (ENT1); settings: cited from earlier work
pAP [2] = assay: Fluorogenic; type: biochemical, potato
In short: (§1)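 Bovine ALP (5 pM final; 50 mM Tris-HCl pH 8.0) or potato acid phosphatase (1.5 nM final; 50 mM sodium acetate pH 5.3), each buffer with 0.01% Tween-20, or human PTP-1B. 12-point in-plate compound series, 15 min room-temperature preincubation with enzyme, then 100 μM DiFMUP final. Fluorescence (ex 340/em 450 nm) read each min for 3 min. Change normalized to enzyme and no-enzyme controls, sigmoidal dose-response fit.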

PTP = target: T1, PTP (Homo sapiens, UniProt P18031); assay: Fluorogenic assay, Protein Tyrosine Phosphatase-1B; type: biochemical; settings: data not shown
T1 sequence (P18031 1-435): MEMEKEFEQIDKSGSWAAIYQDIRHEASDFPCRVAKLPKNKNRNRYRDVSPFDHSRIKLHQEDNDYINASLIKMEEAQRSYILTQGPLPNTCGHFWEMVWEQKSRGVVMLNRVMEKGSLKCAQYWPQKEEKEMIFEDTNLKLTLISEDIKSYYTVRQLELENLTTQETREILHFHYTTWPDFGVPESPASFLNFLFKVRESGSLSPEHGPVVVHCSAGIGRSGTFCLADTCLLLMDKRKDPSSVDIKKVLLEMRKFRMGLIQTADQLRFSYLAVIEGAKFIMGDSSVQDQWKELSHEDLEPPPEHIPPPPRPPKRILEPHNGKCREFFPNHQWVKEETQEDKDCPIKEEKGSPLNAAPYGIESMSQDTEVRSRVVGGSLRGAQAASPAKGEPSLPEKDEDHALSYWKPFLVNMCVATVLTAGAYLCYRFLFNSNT
In short: as §1

hPAP [3] = target: T2, hPAP (Homo sapiens, UniProt P15309); assay: Fluorogenic; type: biochemical
T2 sequence (P15309 33-386): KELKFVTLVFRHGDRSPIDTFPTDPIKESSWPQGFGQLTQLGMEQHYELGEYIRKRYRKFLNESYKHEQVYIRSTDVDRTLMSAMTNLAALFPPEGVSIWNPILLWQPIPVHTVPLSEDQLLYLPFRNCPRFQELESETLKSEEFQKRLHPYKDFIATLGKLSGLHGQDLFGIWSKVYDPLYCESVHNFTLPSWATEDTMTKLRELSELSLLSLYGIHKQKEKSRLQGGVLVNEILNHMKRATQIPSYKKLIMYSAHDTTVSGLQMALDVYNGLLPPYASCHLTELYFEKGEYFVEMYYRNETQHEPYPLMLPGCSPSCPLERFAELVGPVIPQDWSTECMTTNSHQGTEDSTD

mPAP [4] = target: T3, mPAP (Mus musculus, UniProt Q8CE08); assay: Fluorogenic; type: biochemical
T3 sequence (Q8CE08 32-381): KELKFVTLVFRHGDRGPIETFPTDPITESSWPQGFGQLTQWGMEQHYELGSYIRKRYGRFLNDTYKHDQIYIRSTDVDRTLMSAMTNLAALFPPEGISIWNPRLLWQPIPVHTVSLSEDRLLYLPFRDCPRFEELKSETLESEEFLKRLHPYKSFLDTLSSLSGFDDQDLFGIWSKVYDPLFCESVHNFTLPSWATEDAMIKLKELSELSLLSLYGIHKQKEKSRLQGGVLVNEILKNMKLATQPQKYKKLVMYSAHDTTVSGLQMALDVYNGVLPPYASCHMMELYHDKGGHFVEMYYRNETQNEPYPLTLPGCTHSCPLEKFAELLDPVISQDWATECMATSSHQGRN

A2B adenosine receptor = target: T4, A2B adenosine receptor (Homo sapiens, UniProt P29275); assay: A2B receptor activation by adenosine in calcium mobilization assay; type: cell-based; settings: BABPA 5 μM, pCPT-cAMP 100 μM; 1 mM adenosine as ligand
T4 sequence (P29275 1-332): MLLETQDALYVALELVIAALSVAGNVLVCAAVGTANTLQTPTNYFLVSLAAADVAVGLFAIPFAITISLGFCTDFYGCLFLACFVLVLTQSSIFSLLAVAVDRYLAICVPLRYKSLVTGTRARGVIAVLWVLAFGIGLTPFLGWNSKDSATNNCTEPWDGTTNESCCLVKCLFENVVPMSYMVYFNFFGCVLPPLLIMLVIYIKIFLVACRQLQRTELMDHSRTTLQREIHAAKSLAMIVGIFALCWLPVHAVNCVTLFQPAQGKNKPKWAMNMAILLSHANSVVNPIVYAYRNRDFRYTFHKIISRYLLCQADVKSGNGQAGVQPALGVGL

ALP [5] = assay: 5′-AMP hydrolysis; type: biochemical, bovine; settings: for ALP 5′-AMP Hydrolysis IC50: 100 μM AMP
mPAP [6] = target: T3, mPAP; assay: 5′-AMP hydrolysis; type: biochemical; settings: for Normalized inhibition of mPAP, 5′-AMP hydrolysis (in words): compound at 100 μM
ALP [7] = assay: Fluorogenic; type: biochemical, bovine; settings: for ALP Fluorogenic Assay IC50: DiFMUP substrate, pH 8.0
In short: as §1

hPAP [8] = target: T2, hPAP; assay: 5′-AMP hydrolysis; type: biochemical
transmembrane PAP = assay: Cell-based calcium mobilization assay of AMP hydrolysis by transmembrane PAP; settings: HEK293 cells expressing hA2B + Gαq-s5 + transmembrane PAP, 1 mM AMP
PAP [9] = settings: cited from earlier work
HEK293 cells = assay: Cell killing in the cell-based calcium mobilization assay
[10] = read-out: hPAP Fluorogenic Assay IC50, DiFMUP substrate, pH 7.0
[11] = read-out: hPAP 5′-AMP Hydrolysis IC50, 400 μM AMP, pH 7.0

Nc1ncnc2c1nc(Sc1ccc(Cl)cc1)n2C1OC2COP(=O)(O)O[C@H]2C1O (stereo in doubt) [compound 21, 8-(4-Chlorophenylthio)-cAMP sodium]
Block of ENT1 (in words) [1]: blocked | Inhibition of pAP, fluorogenic substrate (in words) (pAP [2]): Neither pCPT-cAMP nor pCPT-cGMP inhibited | pAP Fluorogenic Assay IC50 (pAP [2]; DiFMUP substrate, pH 5.3): Inactive | Inhibition of PTP, fluorogenic substrate (in words) (PTP): Neither pCPT-cAMP nor pCPT-cGMP inhibited | IC50 (hPAP [3]; [10]): 39.8 µM | IC50 (mPAP [4]; read-out: mPAP Fluorogenic Assay IC50, DiFMUP substrate, pH 7.0): 35.5 µM | Block of A2B receptor activation by adenosine (in words) (A2B adenosine receptor): did not block | ALP 5′-AMP Hydrolysis IC50 (ALP [5]): Inactive | IC50 (mPAP [6]; read-out: mPAP 5′-AMP Hydrolysis IC50, 1 mM AMP, pH 7.0): 20.2 µM | Inhibition of ALP, fluorogenic substrate (in words) (ALP [7]): Neither pCPT-cAMP nor pCPT-cGMP inhibited | ALP Fluorogenic Assay IC50 (ALP [7]): Inactive | IC50 (hPAP [8]; [11]): 5.66 µM | Inhibition of hydrolysis of AMP to adenosine by transmembrane PAP (in words) (transmembrane PAP): dose-dependently inhibited

O=P(O)(O)C(NCc1ccccc1)c1ccccc1 (stereo not drawn) [BABPA, α-Benzylaminobenzylphosphonic acid]
Inhibition of PAP (potency in words) (PAP [9]): low nanomolar range | IC50 (hPAP [3]; read-out: IC50 hPAP, fluorogenic assay, positive control, DiFMUP substrate): 0.00497 µM | IC50 (mPAP [4]; read-out: IC50 mPAP, fluorogenic assay, positive control, DiFMUP substrate): 0.0206 µM | Block of A2B receptor activation by adenosine (in words) (A2B adenosine receptor): did not block | Inhibition of hydrolysis of AMP to adenosine by transmembrane PAP (in words) (transmembrane PAP): dose-dependently inhibited

CCCOc1ccc2ccccc2c1/C=C/c1nc(O)c([N+](=O)[O-])c(=O)[nH]1 [Compound 49, 6-hydroxy-5-nitro-2-[(E)-2-(2-propoxy-naphthalen-1-yl)-vinyl]-3H-pyrimidin-4-one]
Inhibition of ALP, 5′-AMP hydrolysis (in words) (ALP [5]; compound at 100 μM): did not inhibit | IC50 (mPAP [6]): 42.9 µM | IC50 (hPAP [8]): 2.9 µM

O=C([O-])[C@H](O)[C@@H](O)C(=O)[O-].[Na+].[Na+] [L-(+)-tartrate]
Inhibition of ALP, 5′-AMP hydrolysis (in words) (ALP [5]; 10 mM): did not inhibit | Inhibition of mPAP, 5′-AMP hydrolysis (in words) (mPAP [6]; 10 mM): inhibited | Inhibition of hPAP, 5′-AMP hydrolysis (in words) (hPAP [8]; 10 mM): inhibited

O=C(O)c1nn(Cc2ccc(Cl)cc2Cl)c2ccccc12 [compound 9, Lonidamine]
pAP Fluorogenic Assay IC50 (pAP [2]; DiFMUP substrate, pH 5.3): Inactive | IC50 (hPAP [3]): 50.1 µM | mPAP Fluorogenic Assay IC50 (mPAP [4]; DiFMUP substrate, pH 7.0): Inactive | ALP 5′-AMP Hydrolysis IC50 (ALP [5]): Inactive | IC50 (mPAP [6]): 31.1 µM | Cell killing (in words) (HEK293 cells): killed the cells | ALP Fluorogenic Assay IC50 (ALP [7]): Inactive | IC50 (hPAP [8]): 15.5 µM

COc1ccc2c(c1)c(CC(=O)O)c(C)n2Cc1ccc(Cl)cc1 [compound 17, 1-(4-Chlorobenzyl)-5-methoxy-2-methylindole-3-acetic acid]
pAP Fluorogenic Assay IC50 (pAP [2]; DiFMUP substrate, pH 5.3): Inactive | IC50 (hPAP [3]; [10]): 39.8 µM | mPAP Fluorogenic Assay IC50 (mPAP [4]; DiFMUP substrate, pH 7.0): Inactive | ALP 5′-AMP Hydrolysis IC50 (ALP [5]): Inactive | mPAP 5′-AMP Hydrolysis IC50 (mPAP [6]; 1 mM AMP, pH 7.0): Inactive | Normalized inhibition of mPAP, 5′-AMP hydrolysis (in words) (mPAP [6]): did not inhibit | ALP Fluorogenic Assay IC50 (ALP [7]): Inactive | IC50 (hPAP [8]; [11]): 46.3 µM

Clc1ccc(C(c2ccc(Cl)cc2)n2cc[n+](CC(OCc3ccc(Cl)cc3Cl)c3ccc(Cl)cc3Cl)c2)cc1 (stereo not drawn) [compound 29, Calmidazolium chloride]
pAP Fluorogenic Assay IC50 (pAP [2]; DiFMUP substrate, pH 5.3): Inactive | IC50 (hPAP [3]): 44.7 µM | IC50 (mPAP [4]): 39.8 µM | ALP 5′-AMP Hydrolysis IC50 (ALP [5]): Inactive | IC50 (mPAP [6]): 11.6 µM | Cell killing (in words) (HEK293 cells): killed the cells | ALP Fluorogenic Assay IC50 (ALP [7]): Inactive | IC50 (hPAP [8]): 1.48 µM

O=c1c(O)c(-c2ccc(O)c(O)c2)oc2cc(O)cc(O)c12 [compound 70, Quercetin]
pAP Fluorogenic Assay IC50 (pAP [2]; DiFMUP substrate, pH 5.3): Inactive | IC50 (hPAP [3]): 31.6 µM | mPAP Fluorogenic Assay IC50 (mPAP [4]; DiFMUP substrate, pH 7.0): Inactive | ALP 5′-AMP Hydrolysis IC50 (ALP [5]): Inactive | mPAP 5′-AMP Hydrolysis IC50 (mPAP [6]; 1 mM AMP, pH 7.0): Inactive | Normalized inhibition of mPAP, 5′-AMP hydrolysis (in words) (mPAP [6]): did not inhibit | ALP Fluorogenic Assay IC50 (ALP [7]): Inactive | hPAP 5′-AMP Hydrolysis IC50 (hPAP [8]; 400 μM AMP, pH 7.0): Inactive

CCn1cc(C(=O)O)c(=O)c2ccc(C)nc21 [compound 77, Nalidixic acid sodium]
pAP Fluorogenic Assay IC50 (pAP [2]; DiFMUP substrate, pH 5.3): Inactive | IC50 (hPAP [3]): 28.2 µM | IC50 (mPAP [4]): 2.8 µM | ALP 5′-AMP Hydrolysis IC50 (ALP [5]): Inactive | IC50 (mPAP [6]): 20.6 µM | ALP Fluorogenic Assay IC50 (ALP [7]): Inactive | IC50 (hPAP [8]): 20.5 µM

CCCCCCC(C)(C)c1ccc([C@@H]2C[C@H](O)CC[C@H]2CCCO)c(O)c1 [compound 96, CP-55940]
IC50 (pAP [2]; read-out: pAP Fluorogenic Assay IC50, DiFMUP substrate, pH 5.3): 39.8 µM | IC50 (hPAP [3]): 31.6 µM | IC50 (mPAP [4]): 15.8 µM | ALP 5′-AMP Hydrolysis IC50 (ALP [5]): Inactive | mPAP 5′-AMP Hydrolysis IC50 (mPAP [6]; 1 mM AMP, pH 7.0): Inactive | Normalized inhibition of mPAP, 5′-AMP hydrolysis (in words) (mPAP [6]): did not inhibit | ALP Fluorogenic Assay IC50 (ALP [7]): Inactive | hPAP 5′-AMP Hydrolysis IC50 (hPAP [8]; 400 μM AMP, pH 7.0): Inactive

O=c1c(O)c(-c2cc(O)c(O)c(O)c2)oc2cc(O)cc(O)c12 [compound 97, Myricetin]
pAP Fluorogenic Assay IC50 (pAP [2]; DiFMUP substrate, pH 5.3): Inactive | IC50 (hPAP [3]): 44.7 µM | ALP 5′-AMP Hydrolysis IC50 (ALP [5]): Inactive | ALP Fluorogenic Assay IC50 (ALP [7]): Inactive | IC50 (hPAP [8]): 26.5 µM

Nc1nc2c(nc(Sc3ccc(Cl)cc3)n2[C@@H]2O[C@@H]3COP(=O)(O)O[C@H]3[C@H]2O)c(=O)[nH]1 [pCPT-cGMP, 8-(4-chlorophenylthio) cGMP]
Inhibition of pAP, fluorogenic substrate (in words) (pAP [2]): Neither pCPT-cAMP nor pCPT-cGMP inhibited | Inhibition of PTP, fluorogenic substrate (in words) (PTP): Neither pCPT-cAMP nor pCPT-cGMP inhibited | IC50 (hPAP [3]; read-out: IC50 human secretory PAP, fluorogenic substrate): 31.1 µM | IC50 (mPAP [4]; read-out: IC50 mouse secretory PAP, fluorogenic substrate): 49.7 µM | Inhibition of mouse secretory PAP in vitro using AMP as substrate (in words) (mPAP [6]; pH 7.0): inhibited | Inhibition of ALP, fluorogenic substrate (in words) (ALP [7]): Neither pCPT-cAMP nor pCPT-cGMP inhibited | Inhibition of human secretory PAP in vitro using AMP as substrate (in words) (hPAP [8]; pH 7.0): inhibited | Inhibition of hydrolysis of AMP to adenosine by transmembrane PAP (in words) (transmembrane PAP): inhibited
